Results on 16 compounds are retold here after ChEMBL document CHEMBL1146273, “Kynurenic acid amides as novel NR2B selective NMDA receptor antagonists” (Bioorg Med Chem Lett, 2007).

The target in data set [1] is Glutamate NMDA receptor (Rattus norvegicus) (UniProt P35439+Q00959+Q00960+Q00961+Q62645+Q8VHN2+Q9R1M7). Description: Inhibition of NMDA receptor in rat cortical cells assessed as NMDA-evoked increase in intracellular calcium level at 0.1 uM. Type of data set: cell-based. The essentials:
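Rat cortical cell culture loaded with Fluo-4/AM. Baseline and NMDA-evoked intracellular Ca2+ changes monitored by fluorimetry on a plate reader. Read-out is inhibition of the NMDA-evoked Ca2+ rise, with percent inhibition taken at 0.1 µM compound. Number of experiments (n) given per compound.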
(Calcium flux is commonly read through the fluorescence of an indicator in the cells.)

For another data set, the species on record is Rattus norvegicus. The experiment in a line: Inhibition of human recombinant NR1/NR2A receptor expressed in rat cortical cells assessed as NMDA-evoked increase in intracellular calcium level at 15 uM. In kind it is cell-based. The essentials:
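Fluo-4/AM Ca2+ fluorimetry on a plate reader, applied to cells expressing recombinant NR1/NR2A receptors. Inhibition (%) of the NMDA-evoked intracellular Ca2+ increase measured at 15 µM compound.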

The target of data set [2] is Glutamate NMDA receptor. Description: Inhibition of NMDA receptor in rat cortical cells assessed as NMDA-evoked increase in intracellular calcium level. In kind it is cell-based. The method in brief: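 Rat cortical cell culture loaded with Fluo-4/AM. Baseline and NMDA-evoked intracellular Ca2+ changes monitored by fluorimetry on a plate reader. Number of experiments (n) given per compound.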

Data set [3] concerns Mus musculus. Description: Analgesic activity against formalin-induced pain in mouse at 20 mg/kg, po. In kind it is ADME, organism-based. Set-up: dose 20 mg/kg, route oral. Conditions: in vivo; call rule not given here. The method in brief:
(§1)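 Fasted male NMRI mice (20–25 g) dosed orally with test drug or vehicle (5% Tween 80) 15 min before 20 µl of 1% formalin injected sc into right hindpaw. Licking/biting time read by visual observation at 20–25 min post-formalin (late phase). Percent decrease versus daily vehicle group; Mann–Whitney U-test; ED50 from Boltzmann sigmoidal fit.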

The subject of data set [4] is Mus musculus. Description: Analgesic activity against formalin-induced pain in po dosed mouse. In kind it is ADME, organism-based. The method in brief:
as §1

Data set [5] has as its target Glutamate NMDA receptor. The experiment in a line: Displacement of [3H]Ro-256981 from NMDA receptor in rat forebrain membrane. In kind it is cell membranes. The essentials:
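Binding assay on rat forebrain membrane using tritiated Ro-25,6981 as radioligand.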
For orientation: Loss of bound radioactivity is the signal in a displacement assay; it reports binding, not function.

A word on the inhibition: it is the change of the read-out against control, counted positive when it falls. By IC50 is commonly meant the concentration needed to halve the response being measured. Broadly, the ED50 is the dose that gives a 50% effect, or the effect in half of the subjects. A high value points to a need for a large dose. The term Ki denotes the equilibrium dissociation constant of an inhibitor or competing ligand from its target. A low value points to tighter binding.

Bounds are passed on as bounds.

In the case of `O=C(c1cc(=O)c2ccccc2[nH]1)N1CCC(Cc2ccccc2)CC1`, the inhibition came out at 4.5% in data set [1] and 1.1% in the data set filed under Rattus norvegicus.
On to `O=C(c1cc2ccc(O)cc2[nH]1)N1CCC(Cc2ccccc2)CC1`, for which the inhibition in the data set listed under Rattus norvegicus turned out to be 15.6%.
As to `O=C(c1cc(=O)c2cc(O)ccc2[nH]1)N1CCC(Cc2ccccc2)CC1`, the IC50 at Glutamate NMDA receptor [2] came to 9.1 nM. For the same compound, in the data set listed under Rattus norvegicus, the inhibition was 8.9%. Besides, the Activity result in the data set on Mus musculus [3] is recorded as “Not Active”.
In the case of `O=C(c1cc(=O)c2cc(O)ccc2[nH]1)N1CCC(Oc2ccccc2)CC1`, on Glutamate NMDA receptor [2], the half-inhibitory concentration (IC50) turned out to be 49.6 nM. Further, the inhibition in the data set filed under Rattus norvegicus worked out at 0.7%. Moreover, the 50% effect level with Mus musculus [4] (ED50) was put at a dose of 8.5 mg/kg.
In the case of `O=C(c1cc(=O)c2cc(O)ccc2[nH]1)N1CCC(Oc2ccc(Cl)cc2)CC1`, at Glutamate NMDA receptor [2], the concentration for half-maximal inhibition (IC50) came to 7.1 nM. In addition, the inhibition in the data set filed under Rattus norvegicus worked out at 5.1%. For the same compound, in the data set with Mus musculus [3], the Activity result was “Not Active”.
On to `Cc1ccc(OC2CCN(C(=O)c3cc(=O)c4cc(O)ccc4[nH]3)CC2)cc1`, for which the IC50 on Glutamate NMDA receptor [2] came out at 6.2 nM. Further, the inhibition in the data set filed under Rattus norvegicus is -3.5%. The ED50 in the data set with Mus musculus [4] was determined as 8.2 mg/kg. Further, the affinity on Glutamate NMDA receptor [5] corresponds to a Ki of 4.2 nM.
Turning to `O=C(c1cc2cc(O)ccc2[nH]1)N1CCC(Cc2ccccc2)CC1`, the IC50 on Glutamate NMDA receptor [2] came out at 25 nM. Also, in the data set filed under Rattus norvegicus, the inhibition was found to be 17.2%.
With `O=C(c1cc(=O)c2cc(O)ccc2[nH]1)N1CCC(Cc2ccc(F)cc2)CC1`, the IC50 at Glutamate NMDA receptor [2] amounted to 8.7 nM. Also, the inhibition in the data set listed under Rattus norvegicus is -0.9%. For the same compound, the 50% effect level in the data set with Mus musculus [4] (ED50) was put at a dose of 9.5 mg/kg.
Consider `O=C(c1nc(=O)c2cc(O)ccc2[nH]1)N1CCC(Cc2ccccc2)CC1`, for which the IC50 at Glutamate NMDA receptor [2] turned out to be 317 nM. Besides, the inhibition in the data set listed under Rattus norvegicus was determined as 13.9%.
Take `O=C(c1cc(=O)c2cc3[nH]c(=O)oc3cc2[nH]1)N1CCC(Cc2ccccc2)CC1`: at Glutamate NMDA receptor [2], the IC50 is 21.7 nM. The inhibition in the data set filed under Rattus norvegicus was -2.1%. Also, the 50% effective dose (ED50) with Mus musculus [4] is greater than 20 mg/kg.
On to `CC(=O)Nc1ccc2[nH]c(C(=O)N3CCC(Cc4ccccc4)CC3)cc(=O)c2c1`, for which the inhibition in data set [1] amounted to 2.6%; in the data set listed under Rattus norvegicus it was 12.4%.
As to `O=C(c1nc2ccc(O)cc2[nH]1)N1CCC(Cc2ccccc2)CC1`, the inhibition in the data set filed under Rattus norvegicus turned out to be 21%.
On to `C[C@H]([C@@H](O)c1ccc(O)cc1)N1CCC(Cc2ccccc2)CC1`, for which, in the data set listed under Rattus norvegicus, the inhibition is -2.7%.
Consider `O=C(c1cc(=O)c2cc(O)ccc2[nH]1)N1CCC(Cc2ccc(Cl)cc2)CC1`, for which the IC50 on Glutamate NMDA receptor [2] amounted to 9.1 nM. Further, the inhibition in the data set filed under Rattus norvegicus was -5.1%. In addition, in the data set with Mus musculus [3], the Activity entry is “Not Active”.
`O=C(c1cc(=O)c2ccc(O)cc2[nH]1)N1CCC(Cc2ccccc2)CC1`: the inhibition in data set [1] was found to be 27.9%; in the data set filed under Rattus norvegicus it was 9.1%.
Regarding `Cc1ccc(CC2CCN(C(=O)c3cc(=O)c4cc(O)ccc4[nH]3)CC2)cc1`, at Glutamate NMDA receptor [2], the IC50 worked out at 11 nM. Also, in the data set listed under Rattus norvegicus, the inhibition is -2.4%. Also, in the data set with Mus musculus [4], the ED50 came out at 10.6 mg/kg.
